Measured values: ChEMBL document CHEMBL1134450, “Solid-phase synthesis of a nonpeptide RGD mimetic library: new selective alphavbeta3 integrin antagonists” (J Med Chem, 2001)
Where a SMILES comes first, the peptide text is derived from it. [ ]: non-standard residue; d: D form. NMeF = CN[C@@H](Cc1ccccc1)C(=O)O; azaGly = NNC(=O)O

Tests used:
[1] = Partition coefficient (logP); type: physicochemical; details: octanol/water
Integrin alpha-V/beta-3 = Integrin alpha-V/beta-3 (Homo sapiens, UniProt P05106+P06756); assay: Inhibitory activity against vitronectin receptor (alpha V beta 3); type: protein-complex assay
Sequence of Integrin alpha-V/beta-3 (P05106 27-788 limits assumed): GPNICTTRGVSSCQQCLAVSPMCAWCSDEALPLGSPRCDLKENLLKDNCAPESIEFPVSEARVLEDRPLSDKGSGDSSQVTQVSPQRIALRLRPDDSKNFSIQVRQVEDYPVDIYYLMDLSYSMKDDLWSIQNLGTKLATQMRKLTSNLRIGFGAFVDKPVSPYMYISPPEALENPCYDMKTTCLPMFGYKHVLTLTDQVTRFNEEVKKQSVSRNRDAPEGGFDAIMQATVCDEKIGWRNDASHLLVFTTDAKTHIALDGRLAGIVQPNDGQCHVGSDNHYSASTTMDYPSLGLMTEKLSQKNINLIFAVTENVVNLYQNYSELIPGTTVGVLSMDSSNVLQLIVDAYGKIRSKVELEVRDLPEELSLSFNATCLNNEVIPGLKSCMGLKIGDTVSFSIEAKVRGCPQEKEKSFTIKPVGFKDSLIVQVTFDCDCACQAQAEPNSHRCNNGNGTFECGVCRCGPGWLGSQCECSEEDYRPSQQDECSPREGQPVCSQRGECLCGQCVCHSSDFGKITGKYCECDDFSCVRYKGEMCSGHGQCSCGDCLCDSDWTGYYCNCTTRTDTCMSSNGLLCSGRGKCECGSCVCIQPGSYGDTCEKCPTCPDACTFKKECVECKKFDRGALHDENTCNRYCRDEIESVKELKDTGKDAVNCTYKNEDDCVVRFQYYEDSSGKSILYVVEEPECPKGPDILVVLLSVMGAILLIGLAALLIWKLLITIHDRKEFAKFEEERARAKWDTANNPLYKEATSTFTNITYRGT
Sequence of Integrin alpha-V/beta-3 (P06756 31-889 limits assumed): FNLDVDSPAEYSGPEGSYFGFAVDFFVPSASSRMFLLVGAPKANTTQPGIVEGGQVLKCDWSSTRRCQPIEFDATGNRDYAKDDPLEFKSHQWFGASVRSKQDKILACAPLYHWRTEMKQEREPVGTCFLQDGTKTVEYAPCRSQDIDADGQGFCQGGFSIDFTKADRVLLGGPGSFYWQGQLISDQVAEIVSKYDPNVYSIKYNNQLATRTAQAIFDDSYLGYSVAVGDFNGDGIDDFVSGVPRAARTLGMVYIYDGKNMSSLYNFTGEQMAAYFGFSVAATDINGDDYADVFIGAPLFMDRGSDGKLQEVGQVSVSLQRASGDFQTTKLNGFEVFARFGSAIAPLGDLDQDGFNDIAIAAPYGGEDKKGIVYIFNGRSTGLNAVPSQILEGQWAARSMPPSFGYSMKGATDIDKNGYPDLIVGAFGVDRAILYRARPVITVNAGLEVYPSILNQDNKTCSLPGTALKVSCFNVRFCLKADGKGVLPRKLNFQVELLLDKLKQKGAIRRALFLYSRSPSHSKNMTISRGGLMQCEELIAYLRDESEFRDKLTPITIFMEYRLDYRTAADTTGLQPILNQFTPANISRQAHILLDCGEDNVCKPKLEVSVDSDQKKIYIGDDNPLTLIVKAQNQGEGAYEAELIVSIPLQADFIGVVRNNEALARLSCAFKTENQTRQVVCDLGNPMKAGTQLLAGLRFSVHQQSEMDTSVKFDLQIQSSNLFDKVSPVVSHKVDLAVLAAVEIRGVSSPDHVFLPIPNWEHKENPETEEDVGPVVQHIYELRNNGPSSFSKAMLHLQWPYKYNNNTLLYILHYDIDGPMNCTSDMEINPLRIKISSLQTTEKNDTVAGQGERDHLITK
Sequence of Integrin alpha-V/beta-3 (P06756 891-1048 limits assumed): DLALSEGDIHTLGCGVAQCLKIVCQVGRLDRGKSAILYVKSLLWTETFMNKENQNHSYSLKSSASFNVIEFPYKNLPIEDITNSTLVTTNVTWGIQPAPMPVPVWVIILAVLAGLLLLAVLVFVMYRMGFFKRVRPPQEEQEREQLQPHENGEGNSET
Procedure, shortened: (§1)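 Solid-phase competition binding. αvβ3 was recombinant, from baculovirus, purified on LM609 antibody column, paired with biotinylated human vitronectin. αIIbβ3 was paired with biotinylated human fibrinogen. Integrins coated at 1 µg/mL, blocked, then compounds serially diluted and co-incubated with ligand (1 µg/mL), 37 °C, 3 h. Read-out was alkaline-phosphatase anti-biotin.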

[2] = target: Integrin alpha-IIb/beta-3 (Homo sapiens, UniProt P05106+P08514); assay: Inhibitory activity against alpha IIb beta 3 integrin; type: protein-complex assay; procedure, shortened: as §1
Sequence of Integrin alpha-IIb/beta-3 (P05106 27-788 limits assumed): as the sequence (P05106 27-788 limits assumed) above
Sequence of Integrin alpha-IIb/beta-3 (P08514 32-887 limits assumed): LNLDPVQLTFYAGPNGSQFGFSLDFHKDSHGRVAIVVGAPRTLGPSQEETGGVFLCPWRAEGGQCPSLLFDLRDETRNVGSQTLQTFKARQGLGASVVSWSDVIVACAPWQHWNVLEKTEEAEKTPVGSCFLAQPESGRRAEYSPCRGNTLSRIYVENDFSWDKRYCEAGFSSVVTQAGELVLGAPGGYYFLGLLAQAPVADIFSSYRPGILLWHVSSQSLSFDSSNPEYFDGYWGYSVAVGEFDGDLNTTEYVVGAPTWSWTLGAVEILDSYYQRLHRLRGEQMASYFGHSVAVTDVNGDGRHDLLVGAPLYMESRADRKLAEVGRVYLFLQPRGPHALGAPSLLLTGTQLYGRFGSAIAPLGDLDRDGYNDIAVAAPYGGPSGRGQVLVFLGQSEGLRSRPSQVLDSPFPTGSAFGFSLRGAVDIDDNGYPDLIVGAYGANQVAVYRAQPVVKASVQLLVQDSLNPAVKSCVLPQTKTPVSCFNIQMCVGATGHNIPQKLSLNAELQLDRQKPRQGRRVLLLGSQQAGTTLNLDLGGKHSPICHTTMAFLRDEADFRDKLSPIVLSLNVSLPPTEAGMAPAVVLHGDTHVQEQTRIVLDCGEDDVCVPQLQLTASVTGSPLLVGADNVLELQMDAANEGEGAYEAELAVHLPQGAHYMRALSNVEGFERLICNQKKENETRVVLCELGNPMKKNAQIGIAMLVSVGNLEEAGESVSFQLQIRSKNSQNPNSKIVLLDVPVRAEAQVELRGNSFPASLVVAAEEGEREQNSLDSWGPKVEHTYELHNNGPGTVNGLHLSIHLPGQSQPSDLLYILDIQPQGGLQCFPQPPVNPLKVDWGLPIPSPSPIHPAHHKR
Sequence of Integrin alpha-IIb/beta-3 (P08514 891-1039 limits assumed): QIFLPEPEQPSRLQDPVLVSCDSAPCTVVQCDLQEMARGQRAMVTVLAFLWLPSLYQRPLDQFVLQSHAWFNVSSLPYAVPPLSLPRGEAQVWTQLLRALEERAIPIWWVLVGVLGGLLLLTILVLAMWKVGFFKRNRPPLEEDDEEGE

[3] = target: Integrin alpha-V/beta-3 and alpha-IIb/beta 3 (Homo sapiens) (UniProt P05106+P06756+P08514); assay: Selectivity designates the quotient of affinities to integrins alpha v beta-3 and alpha IIb beta3; type: protein assay
Procedure, shortened: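 Quotient of IC50 values from the immobilized-integrin competition assays: αvβ3 against biotinylated vitronectin and αIIbβ3 against biotinylated fibrinogen. Ligand at 1 µg/mL, 37 °C, 3 h, anti-biotin alkaline-phosphatase detection. IC50 came from sigmoid fits of triplicates.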

SMILES | logP [1] | IC50 (Integrin alpha-V/beta-3) | IC50 [2] | Selectivity [3]
Cc1ccnc(NCCCCC(=O)NNC(=O)CC(CC(=O)O)c2ccc(Cl)cc2)c1 (stereo unspecified) | 2.63 | 15 nM | – | –
Cc1ccnc(NCCCCC(=O)NNC(=O)NC(CC(=O)O)c2cccc3ccccc23)c1 (stereo unspecified) | 2.64 | 140 nM | – | –
N=C(N)Nc1cccc(C(=O)NNC(=O)NC(CC(=O)O)c2ccccc2)c1 (stereo unspecified) | 0.7 | 0.8 nM | 8500 nM | –
NC(N)=Nc1cccc(C(=O)NNC(=O)NC(CC(=O)O)c2cccc3ccccc23)c1 (stereo unspecified) | 1.7 | 27 nM | > 10000 nM | –
CC(=N)Nc1cccc(C(=O)NNC(=O)CC(CC(=O)O)c2ccccc2)c1 (stereo unspecified) | 1.44 | 23 nM | > 10000 nM | –
Cc1ccnc(NCCCCC(=O)NNC(=O)NC(CC(=O)O)c2ccc(F)cc2)c1 (stereo unspecified) | 1.8 | 48 nM | > 10000 nM | –
CC(=N)Nc1cccc(C(=O)NNC(=O)CC(CC(=O)O)c2ccc(-c3ccccc3)cc2)c1 (stereo unspecified) | 3.11 | 26 nM | > 1000 nM | –
N=C(N)Nc1cccc(C(=O)NNC(=O)NC(CC(=O)O)c2ccc(OC(F)(F)F)cc2)c1 (stereo unspecified) | 2.23 | 3 nM | > 1000 nM | –
CC(C)[C@@H]1NC(=O)[C@H](CCCN=C(N)N)NC(=O)CNC(=O)[C@H](CC(=O)O)NC(=O)[C@H](Cc2ccccc2)N(C)C1=O (cyclo(DGRV[NMeF])) | – | – | – | 1460
Cc1ccnc(NCCCCC(=O)NNC(=O)CC(CC(=O)O)c2cc(Cl)cc(Cl)c2)c1 (stereo unspecified) | 3.19 | 9 nM | > 10000 nM | –
N=C(N)Nc1cccc(C(=O)NNC(=O)CC(CC(=O)O)c2ccc(-c3ccccc3)cc2)c1 (stereo unspecified) | 2.8 | 0.7 nM | 1000 nM | –
N=C(N)Nc1cccc(C(=O)NNC(=O)NC(CC(=O)O)C(N)=O)c1 (stereo unspecified) | – | – | – | > 70
N=C(N)Nc1cccc(C(=O)NNC(=O)CC(CC(=O)O)c2cc(Cl)cc(Cl)c2)c1 (stereo unspecified) | 2.24 | 2 nM | 1000 nM | –
Cc1ccnc(NCCCCC(=O)NNC(=O)NC(CC(=O)O)c2cc(Cl)cc(Cl)c2)c1 (stereo unspecified) | 2.76 | 80 nM | > 10000 nM | –
NC(N)=Nc1cccc(C(=O)NNC(=O)NC(CC(=O)O)c2ccc(F)cc2)c1 (stereo unspecified) | 0.86 | 6 nM | 1000 nM | –
Cc1ccnc(NCCCCC(=O)NNC(=O)CC(CC(=O)O)c2ccccc2)c1 (stereo unspecified) | 2.07 | 7 nM | > 10000 nM | –
CC(=N)Nc1cccc(C(=O)NNC(=O)CC(CC(=O)O)c2cc(Cl)cc(Cl)c2)c1 (stereo unspecified) | 2.55 | 6 nM | – | –
N=C(N)Nc1cccc(C(=O)NNC(=O)NC(CC(=O)O)c2ccc(Br)cc2)c1 (stereo unspecified) | 1.53 | 1 nM | > 1000 nM | –
NCCCC[C@H](NC(=O)[C@@H]1CCCN1C(=O)[C@H](CO)NC(=O)[C@H](CC(=O)O)NC(=O)CNC(=O)[C@H](CCCN=C(N)N)NC(=O)CN)C(=O)O | – | 1000 nM | > 10000 nM | 8
Cc1ccnc(NCCCCC(=O)NNC(=O)NC(CC(=O)O)c2ccc(Br)cc2)c1 (stereo unspecified) | 2.47 | 7 nM | – | –
Cc1ccnc(NCCCCC(=O)NNC(=O)CC(CC(=O)O)c2ccc(-c3ccccc3)cc2)c1 (stereo unspecified) | – | 3 nM | – | 1000
NC(N)=Nc1cccc(C(=O)NNC(=O)NC(CC(=O)O)c2cc(Cl)cc(Cl)c2)c1 (stereo unspecified) | 1.82 | 1 nM | > 1000 nM | –
COc1ccc(C(CC(=O)O)CC(=O)NNC(=O)c2cccc(N=C(C)N)c2)cc1 (stereo unspecified) | 1.31 | 37 nM | > 1000 nM | –

SMILES | logP [1] | IC50 (Integrin alpha-V/beta-3) | IC50 [2] | Selectivity [3]
N=C(N)Nc1cccc(C(=O)NNC(=O)CC(CC(=O)O)c2ccc(Cl)cc2)c1 (stereo unspecified) | 1.68 | 2 nM | > 1000 nM | –
COc1ccc(C(CC(=O)O)CC(=O)NNC(=O)CCCCNc2cc(C)ccn2)cc1 (stereo unspecified) | 1.94 | 22 nM | > 10000 nM | –
N=C(N)Nc1cccc(C(=O)NNC(=O)CC(CC(=O)O)c2ccc(Br)cc2)c1 (stereo unspecified) | 1.95 | 2 nM | > 1000 nM | –
CC(=N)Nc1cccc(C(=O)NNC(=O)CC(CC(=O)O)c2ccc(Cl)cc2)c1 (stereo unspecified) | 2 | 160 nM | 8000 nM | –
Cc1ccnc(NCCCCC(=O)NNC(=O)CC(CC(=O)O)c2ccc(Br)cc2)c1 (stereo unspecified) | 2.9 | 6 nM | 9000 nM | –
COc1ccc(C(CC(=O)O)NC(=O)NNC(=O)CCCCNc2cc(C)ccn2)cc1 (stereo unspecified) | 1.52 | 42 nM | > 10000 nM | –
O=C(O)CC(CC(=O)NNC(=O)c1cccc(Nc2ccccn2)c1)c1cc(Cl)cc(Cl)c1 (stereo unspecified) | 3.54 | 210 nM | – | –
COc1ccc(C(CC(=O)O)NC(=O)NNC(=O)c2cccc(N=C(N)N)c2)cc1 (stereo unspecified) | 0.58 | 0.9 nM | > 1000 nM | –
N=C(N)Nc1cccc(C(=O)NNC(=O)CC(CC(=O)O)c2ccc(F)cc2)c1 (stereo unspecified) | 1.28 | 4 nM | > 1000 nM | –
Cc1ccnc(NCCCCC(=O)NNC(=O)NC(CC(=O)O)c2ccccc2)c1 (stereo unspecified) | 1.64 | 37 nM | > 10000 nM | –
CC(N)=Nc1cccc(C(=O)NNC(=O)CC(CC(=O)O)c2ccc(Br)cc2)c1 (stereo unspecified) | 2.27 | 40 nM | > 1000 nM | –
Cc1ccnc(NCCCCC(=O)NNC(=O)NC(CC(=O)O)c2ccc(OC(F)(F)F)cc2)c1 (stereo unspecified) | 3.17 | 130 nM | – | –
Cc1ccnc(NCCCCC(=O)NNC(=O)CC(CC(=O)O)c2ccc(F)cc2)c1 (stereo unspecified) | 2.23 | 35 nM | – | –
CC(C)[C@@H]1NC(=O)[C@H](CCCN=C(N)N)NC(=O)NNC(=O)[C@H](CC(=O)O)NC(=O)[C@H](Cc2ccccc2)N(C)C1=O (cyclo(D[azaGly]RV[NMeF])) | – | – | – | 270
CC(C)[C@@H]1NC(=O)[C@H](CCCN=C(N)N)NC(=O)CNC(=O)[C@H](CC(=O)O)NC(=O)[C@H](Cc2ccccc2)NC1=O (cyclo(DGRVF)) | – | – | – | 415
Cc1ccnc(NCCCCC(=O)NNC(=O)NC(CC(=O)O)c2ccc(Cl)cc2)c1 (stereo unspecified) | 2.2 | 0.3 nM | 7000 nM | –
NC(=O)C(CC(=O)O)NC(=O)NNC(=O)c1cccc(N=C(N)N)c1 (stereo unspecified) | -2.42 | 150 nM | > 10000 nM | –
N=C(N)Nc1cccc(C(=O)NNC(=O)NC(CC(=O)O)c2ccc(Cl)cc2)c1 (stereo unspecified) | 1.26 | 0.1 nM | 5500 nM | –
COc1ccc(C(CC(=O)O)CC(=O)NNC(=O)c2cccc(NC(=N)N)c2)cc1 (stereo unspecified) | 1 | 1 nM | > 1000 nM | –
N=C(N)NCCCCC(=O)NNC(=O)NC(CC(=O)O)c1ccccc1 (stereo unspecified) | -0.26 | 40 nM | 1000 nM | –
Cc1ccnc(NCCCCC(=O)NNC(=O)NCCC(=O)O)c1 | -0.07 | 1400 nM | – | –
CC(=N)Nc1cccc(C(=O)NNC(=O)CC(CC(=O)O)c2ccc(F)cc2)c1 (stereo unspecified) | 1.6 | 160 nM | > 1000 nM | –
N=C(N)Nc1cccc(C(=O)NNC(=O)CC(CC(=O)O)c2ccccc2)c1 (stereo unspecified) | 1.13 | 15 nM | > 10000 nM | –
